Compound activity: PubChem, several laboratories
CHOP UPR activ: apoptotic UPR (CHOP) activation. CHO-CHOP luciferase reporter, luminescence; percent of tunicamycin response over DMSO baseline. activation, % at 10 µM. 330,000 tested, 0.34% active. AID 449763;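 active = at 10 µM dose, activation of 40% or more, normalized to positive control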
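Evaluation: % reporter activation, DMSO baseline versus tunicamycin full activation; System: CHO-CHOP luciferase reporter cell line; Input: 500 cells/well; Incubation: 6 h compound treatment, 37 °C; Measured by: Steady-Glo luciferase luminescence; Dosing: one dose, 10 µM in 0.5% DMSO; Buffer or medium: F12 medium, 10% FBS; Benchmarks: positive tunicamycin 10 µg/mL, negative DMSO alone.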
UPR XBP1 act: adaptive UPR (XBP1) activation; CHO-XBP1 luciferase reporter, IRE1-XBP1 UPR activation, luminescence; percent of tunicamycin response, DMSO as zero; activation, % at 20 µM; 330,000 tested, 0.33% active;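 active = versus positive control, 20 µM dose yields 30% or more activation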
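Material: CHO cell line with stable XBP1 luciferase reporter; buffer or medium: F12 medium containing 10% fetal bovine serum; compound: single point, 20 µM final compound, 1% DMSO; incubation: 6 h treatment, 37 °C; measured by: glow luminescence from Steady-Glo reagent; evaluation: activation, % of tunicamycin; control set: tunicamycin high, DMSO low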
CHOP inh: blocks CHOP induction under ER stress. CHO-K1 CHOP-promoter luciferase, tunicamycin-induced, 15-18 h. inhibition, % at 10 µM. 220,000 tested, 3.8% active;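 active = compounds that reduced the stress-induced luciferase reporter signal by more than about 70% of percent inhibition, limit read from the data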
PvdQ inh: P. aeruginosa PvdQ acylase inhibition | purified PvdQ acylase, fluorescence plate reader | 340,000 tested, 0.063% active | inhibition, % at 10 µM; in the data active = inhibition above about 30%, passing the limit was not always enough
CHOP inh conf: confirmation of CHOP induction inhibitors | shares compounds with CHOP inh | CHO-CHOP promoter luciferase reporter, tunicamycin-induced, luminescence | inhibition, % at 10 µM | 2,100 tested, 45% active | AID 504437;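 active = mean of three repeat readings of reporter signal inhibition above a set limit, cut at about 70% in these data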
Numbers stand for hits. The entries come from a sample that favours hits as a whole.

What do the screens show for `O=C(NCCc1ccccc1Cl)C1CCC(=O)N(C2CCCCCC2)C1` (centres undefined)?
CHOP UPR activ: inactive; UPR XBP1 act: inactive; PvdQ inh: inactive

How did O=C(c1ccco1)N1CCCC(N2CCN(c3cccc(C(F)(F)F)c3)CC2)C1 (centres undefined) do in these assays?
CHOP UPR activ: inactive; UPR XBP1 act: inactive; PvdQ inh: inactive

Results for Cc1cc(C)c(COCc2cc(/C=N/O)c(C)cc2C)cc1/C=N/O ?
CHOP UPR activ: inactive; UPR XBP1 act: inactive; CHOP inh: 107.9; PvdQ inh: inactive; CHOP inh conf: inactive

How did CN(/N=C/c1ccncc1)c1cnn(-c2ccc(F)c(Cl)c2)c(=O)c1Cl do in these assays?
CHOP UPR activ: inactive; UPR XBP1 act: inactive; CHOP inh: 100.2; PvdQ inh: inactive; CHOP inh conf: inactive

How did CC(C)(C)c1ccc(C2CC2C(=O)N/N=C\c2ccc[nH]2)cc1 (centres undefined) do in these assays?
CHOP UPR activ: inactive; UPR XBP1 act: inactive; CHOP inh: 105; PvdQ inh: inactive; CHOP inh conf: 95

How did Cc1cc(N2C(=O)C=CC2=O)c([N+](=O)[O-])cc1C do in these assays?
CHOP UPR activ: inactive; UPR XBP1 act: inactive; CHOP inh: 108; PvdQ inh: inactive; CHOP inh conf: inactive

What do the screens show for `CNCCNS(=O)(=O)c1cccc2cnccc12`?
CHOP inh: inactive

What do the screens show for `COC(=O)c1c(-c2ccc(C)cc2)csc1NC(=O)Cc1ccc(OC)c(OC)c1`?
CHOP inh: inactive; PvdQ inh: inactive

Results for Cc1ccnc(NC(=O)Nc2ccc3c(c2)OCO3)c1 ?
CHOP UPR activ: inactive; UPR XBP1 act: inactive; CHOP inh: inactive; PvdQ inh: inactive

What do the screens show for `COC(=O)c1ccc(-n2c(C)cc(C(=O)COC(=O)C3=COCCO3)c2C)cc1`?
CHOP UPR activ: inactive; UPR XBP1 act: inactive; PvdQ inh: inactive

How did COc1ccc(NS(=O)(=O)c2ccc(N3CCOCC3)c(NC(=O)c3ccc(F)cc3)c2)cc1 do in these assays?
CHOP UPR activ: inactive; UPR XBP1 act: inactive; CHOP inh: inactive; PvdQ inh: inactive

What do the screens show for `COc1ccc(C(=O)c2c(C(F)(F)F)oc3c2C(=O)c2ccccc2C3=O)cc1OC`?
CHOP UPR activ: inactive; UPR XBP1 act: inactive; CHOP inh: 106; PvdQ inh: inactive; CHOP inh conf: inactive

What do the screens show for `Cc1ccnc(NC(=O)c2cnc(Cl)c(Cl)c2)c1`?
CHOP UPR activ: inactive; UPR XBP1 act: inactive; PvdQ inh: inactive

Results for O=[N+]([O-])c1cc(Cl)c2cccnc2c1O ?
CHOP UPR activ: inactive; UPR XBP1 act: inactive; CHOP inh: inactive; PvdQ inh: inactive

How did CC(N)=NCCCC[C@@H](N)C(=O)O do in these assays?
CHOP inh: inactive

Results for O=C(O)c1ccccc1NS(=O)(=O)c1cccc(-n2sc3ccccc3c2=O)c1 ?
CHOP UPR activ: inactive; UPR XBP1 act: inactive; PvdQ inh: inactive

Results for CCCCCCn1c(CN2CCN(Cc3ccccc3)CC2)nc2c1c(=O)n(C)c(=O)n2C ?
CHOP UPR activ: inactive; UPR XBP1 act: inactive; CHOP inh: 100.0; PvdQ inh: inactive; CHOP inh conf: 120.2

What do the screens show for `COc1cc(/C=C2\CC/C(=C\c3cc(OC)c(O)c(OC)c3)C2=O)cc(OC)c1O`?
CHOP UPR activ: inactive; UPR XBP1 act: inactive; CHOP inh: 101; PvdQ inh: inactive; CHOP inh conf: 101

Results for CN(CC(=O)Nc1ccccc1Cl)C(=O)Cn1nnc(-c2ccc(F)cc2)n1 ?
CHOP UPR activ: inactive; UPR XBP1 act: inactive; PvdQ inh: inactive

Results for Cc1ccc(-c2nc(-c3ccncc3)no2)cc1 ?
PvdQ inh: inactive

Results for O=C(Nc1cccc(-c2nc3cccnc3s2)c1)c1cccnc1Cl ?
CHOP UPR activ: inactive; UPR XBP1 act: inactive; CHOP inh: inactive; PvdQ inh: inactive

Results for COc1ccc(NS(=O)(=O)c2cc3c(cc2C)N(C(C)=O)CCO3)c(OC)c1 ?
CHOP UPR activ: inactive; UPR XBP1 act: inactive; PvdQ inh: inactive

Results for Cc1cc(-c2ccccc2)n(-c2cc(N/N=C/c3ccccc3O)ncn2)n1 ?
CHOP inh: 102; PvdQ inh: inactive; CHOP inh conf: inactive

Results for O=C(Nc1ccc2oc(=O)ccc2c1)c1ccc(-c2cccc(Cl)c2)o1 ?
CHOP UPR activ: inactive; UPR XBP1 act: inactive; CHOP inh: 100.5; PvdQ inh: inactive; CHOP inh conf: inactive

How did CCN1CCN(Cc2ccc(NC(=O)c3cc(NC(=O)c4cncc(-c5ccc(C#N)cc5)c4)cc(OC)c3)cc2C(F)(F)F)CC1 do in these assays?
CHOP UPR activ: inactive; UPR XBP1 act: inactive; CHOP inh: 107; PvdQ inh: inactive; CHOP inh conf: inactive

How did COC(=O)c1ccccc1S(=O)(=O)N1CCn2cccc2C1C (centres undefined) do in these assays?
CHOP UPR activ: inactive; UPR XBP1 act: inactive; CHOP inh: inactive; PvdQ inh: inactive

What do the screens show for `Cc1ccc(C(=O)Nc2cnc3ccccc3c2)cc1`?
CHOP UPR activ: inactive; UPR XBP1 act: inactive; CHOP inh: 98; PvdQ inh: inactive; CHOP inh conf: 117

Results for CN(C)C(CNC(=O)CSc1nc2sc3c(c2c(=O)n1C)CCCC3)c1ccccc1 (centres undefined) ?
CHOP UPR activ: inactive; UPR XBP1 act: inactive; PvdQ inh: inactive

Results for c1ccc(-n2ncc3c(NCc4ccc5c(c4)OCO5)ncnc32)cc1 ?
CHOP UPR activ: inactive; UPR XBP1 act: inactive; CHOP inh: inactive; PvdQ inh: inactive

How did CCn1c(O)c(/C=C2\C=NN=C2c2ccccc2)sc1=S do in these assays?
CHOP UPR activ: inactive; UPR XBP1 act: inactive; CHOP inh: 98; PvdQ inh: inactive; CHOP inh conf: inactive

What do the screens show for `CCOC(=O)C1=C(Cc2ccc(C)cc2)C(=O)c2ccccc2C1=O`?
CHOP UPR activ: 97; UPR XBP1 act: inactive; CHOP inh: 104; CHOP inh conf: inactive

Results for CCOC(=O)CS(=O)(=O)c1nc(-c2ccc(F)cc2)cc(C(F)(F)F)n1 ?
CHOP UPR activ: inactive; UPR XBP1 act: inactive; PvdQ inh: inactive

Results for CCCCCCOC(=O)Nc1ccc(S(=O)(=O)Nc2cccc([N+](=O)[O-])c2)cc1 ?
CHOP UPR activ: inactive; UPR XBP1 act: inactive; CHOP inh: 106; PvdQ inh: inactive; CHOP inh conf: 110

How did CCOC(=O)C1=C(C)N(C[C@@H]2CC[C@@H](Cc3ccc(-c4ccccc4)cc3)O2)C(=O)NC1C1CC1 (some centres undefined) do in these assays?
CHOP UPR activ: inactive; UPR XBP1 act: inactive; PvdQ inh: inactive

What do the screens show for `O=C1Nc2ccc(Br)cc2/C1=C/C(=O)c1ccc2c(c1)OCO2`?
CHOP UPR activ: inactive; UPR XBP1 act: inactive; CHOP inh: 107; PvdQ inh: inactive; CHOP inh conf: inactive
